# Measurements as given in ChEMBL document CHEMBL1139681, “Discovery of orally active butyrolactam 11beta-HSD1 inhibitors” (Bioorg Med Chem Lett, 2006).
# Key:
# [1] = molecular target: 11-beta-hydroxysteroid dehydrogenase 1 (Mus musculus, UniProt P50172); assay: Inhibition of mouse 11beta-HSD1
# [2] = molecular target: T1, 11-beta-hydroxysteroid dehydrogenase 1 (Homo sapiens, UniProt P28845); assay: Inhibition of human 11beta-HSD1
# [3] = molecular target: 11-beta-hydroxysteroid dehydrogenase 1 (Mus musculus) (UniProt P50172); assay: Inhibition of DIO mouse liver 11beta-HSD1at 30 mg/kg, po after 1 hr; type: organism-based; set-up: dose 30 mg/kg; conditions: at 30 mg/kg
# Sequence of 11-beta-hydroxysteroid dehydrogenase 1 (Mus musculus) (P50172 whole entry, looked up): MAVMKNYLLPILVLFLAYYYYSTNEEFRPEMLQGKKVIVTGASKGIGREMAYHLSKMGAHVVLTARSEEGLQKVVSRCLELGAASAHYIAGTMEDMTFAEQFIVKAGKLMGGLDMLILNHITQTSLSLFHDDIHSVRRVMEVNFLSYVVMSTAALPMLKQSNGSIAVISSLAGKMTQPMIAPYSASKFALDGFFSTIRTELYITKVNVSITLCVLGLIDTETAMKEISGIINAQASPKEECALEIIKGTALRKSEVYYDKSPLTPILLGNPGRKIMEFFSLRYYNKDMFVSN
# In short: (§1)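 DIO mice given a single 30 mpk dose; 11β-HSD1 inhibition in liver and fat measured ex vivo at 1, 7 and 16 h post-dose.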
# [4] = molecular target: T2, 11-beta-hydroxysteroid dehydrogenase type 2 (Mus musculus, UniProt P51661); assay: Inhibition of mouse 11beta-HSD2
# T2 sequence (P51661 whole entry): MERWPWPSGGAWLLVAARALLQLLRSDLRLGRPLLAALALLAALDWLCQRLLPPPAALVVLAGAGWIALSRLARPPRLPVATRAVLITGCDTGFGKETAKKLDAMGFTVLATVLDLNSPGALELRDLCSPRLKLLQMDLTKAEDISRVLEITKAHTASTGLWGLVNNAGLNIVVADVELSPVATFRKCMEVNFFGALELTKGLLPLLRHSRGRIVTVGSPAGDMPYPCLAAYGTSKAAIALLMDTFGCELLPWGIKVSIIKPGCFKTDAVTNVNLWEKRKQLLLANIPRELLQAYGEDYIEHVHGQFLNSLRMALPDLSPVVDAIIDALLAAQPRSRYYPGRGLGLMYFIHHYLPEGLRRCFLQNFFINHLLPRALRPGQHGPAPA
# [5] = Plasma clearance in mouse at 5 mg/kg, iv and 10 mg/kg, po; type: ADME, organism-based
# In short: (§2)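 Mouse PK; parameters derived from iv dosing at 5 mg/kg and oral (po) dosing at 10 mg/kg.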
# [6] = Stability in mouse liver microsomes after 30 min; type: ADME, Microsome; conditions: for remaining at 0.5 h: liver microsomes, read-out: Stability
# In short: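 Percent parent remaining after a 30-min incubation with mouse liver microsomes.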
# Mus musculus [7] = assay: Effect on plasma triglyceride level in DIO C57BL/6J mouse at 30 mg/kg, po after 4 hr fasting; type: functional
# In short: (§3)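 Male C57BL/6J mice (5–6 weeks at purchase) made obese on high-fat diet, group-housed, 12 h light/dark cycle. Conditioned to oral gavage beforehand; assigned to groups of equal mean body weight. Dosed po bid (08:00, 15:00) in 1% Tween 80 in water, 4 ml/kg, for 14 days; lean and high-fat vehicle controls. Plasma analytes measured after 4 h fast; Dunnett's test.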
# Mus musculus [8] = assay: Lowering of plasma insulin level in DIO C57BL/6J mouse at 30 mg/kg, po after 4hrs fasting; type: functional; in short: as §3
# [9] = molecular target: 11-beta-hydroxysteroid dehydrogenase 1 (Mus musculus) (UniProt P50172); assay: Inhibition of DIO mouse liver 11beta-HSD1at 30 mg/kg, po after 7 hrs; type: organism-based; set-up: dose 30 mg/kg; conditions: at 30 mg/kg; in short: as §1
# [10] = molecular target: 11-beta-hydroxysteroid dehydrogenase 1 (Mus musculus) (UniProt P50172); assay: Inhibition of DIO mouse epididymal fat pad 11beta-HSD1 at 30 mg/kg, po after 16 hrs; type: organism-based; set-up: dose 30 mg/kg; in short: as §1
# [11] = molecular target: 11-beta-hydroxysteroid dehydrogenase 1 (Mus musculus) (UniProt P50172); assay: Inhibition of DIO mouse epididymal fat pad 11beta-HSD1 at 30 mg/kg, po after 7 hrs; type: organism-based; set-up: dose 30 mg/kg; in short: as §1
# Mus musculus [12] = assay: Lowering of plasma glucose level in DIO C57BL/6J mouse at 30 mg/kg, po after 4 hr fasting; type: functional; in short: as §3
# Mus musculus [13] = assay: Effect on body weight in DIO C57BL/6J mouse at 30 mg/kg, po; type: functional; in short: as §3
# [14] = molecular target: 11-beta-hydroxysteroid dehydrogenase 1 (Mus musculus) (UniProt P50172); assay: Inhibition of DIO mouse liver 11beta-HSD1at 30 mg/kg, po after 16 hrs; type: organism-based; set-up: dose 30 mg/kg; conditions: at 30 mg/kg; in short: as §1
# [15] = Bioavailability in mouse at 5 mg/kg, iv and 10 mg/kg, po; type: ADME, organism-based; conditions: in vivo; in short: as §2
# [16] = Half life in mouse at 5 mg/kg, iv and 10 mg/kg, po; type: ADME, organism-based; conditions: in vivo; in short: as §2
# [17] = molecular target: T3, 11-beta-hydroxysteroid dehydrogenase type 2 (Homo sapiens, UniProt P80365); assay: Inhibition of human 11beta-HSD2
# T3 sequence (P80365 whole entry): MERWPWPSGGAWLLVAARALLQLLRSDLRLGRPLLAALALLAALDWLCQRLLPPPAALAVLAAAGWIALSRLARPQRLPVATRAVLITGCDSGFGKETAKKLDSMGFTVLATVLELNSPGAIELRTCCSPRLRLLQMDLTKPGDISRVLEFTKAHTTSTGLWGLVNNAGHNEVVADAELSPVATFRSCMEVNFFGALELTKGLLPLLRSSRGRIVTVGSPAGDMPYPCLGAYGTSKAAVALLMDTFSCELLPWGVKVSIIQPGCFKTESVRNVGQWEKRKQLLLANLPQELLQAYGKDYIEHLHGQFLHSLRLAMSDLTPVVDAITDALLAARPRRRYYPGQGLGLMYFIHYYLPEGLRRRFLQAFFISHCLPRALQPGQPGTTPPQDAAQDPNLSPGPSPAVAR
# [18] = molecular target: T1, 11-beta-hydroxysteroid dehydrogenase 1; assay: Inhibition of human 11beta-HSD1 expressed in HEK293 cells; type: cell-based
# [19] = molecular target: 11-beta-hydroxysteroid dehydrogenase 1 (Mus musculus) (UniProt P50172); assay: Inhibition of DIO mouse epididymal fat pad 11beta-HSD1 at 30 mg/kg, po after 1 hr; type: organism-based; set-up: dose 30 mg/kg; in short: as §1
# Mus musculus [20] = assay: Effect on body weight in DIO C57BL/6J mouse at 5 mg/kg, po; type: functional; in short: as §3
# Mus musculus [21] = assay: Lowering of plasma glucose level in DIO C57BL/6J mouse at 5 mg/kg, po after 4 hr fasting; type: functional; in short: as §3
# Mus musculus [22] = assay: Lowering of plasma insulin level in DIO C57BL/6J mouse at 5 mg/kg, po after 4 hr fasting; type: functional; in short: as §3
# Mus musculus [23] = assay: Effect on plasma triglyceride level in DIO C57BL/6J mouse at 5 mg/kg, po after 4hrs fasting; type: functional; in short: as §3
# T1 sequence (P28845 whole entry): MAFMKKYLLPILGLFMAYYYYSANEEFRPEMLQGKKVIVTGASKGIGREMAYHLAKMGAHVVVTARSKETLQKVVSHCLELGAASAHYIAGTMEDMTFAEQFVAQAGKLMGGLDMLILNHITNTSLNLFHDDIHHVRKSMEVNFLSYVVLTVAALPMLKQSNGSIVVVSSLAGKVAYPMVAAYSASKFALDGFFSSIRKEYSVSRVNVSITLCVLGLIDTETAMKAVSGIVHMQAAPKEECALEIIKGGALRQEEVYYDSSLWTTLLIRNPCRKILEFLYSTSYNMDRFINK
# Sequence of 11-beta-hydroxysteroid dehydrogenase 1 (Mus musculus, UniProt P50172) (P50172 whole entry): as the sequence (P50172 whole entry, looked up) above
IC50 [1],IC50 [4],remaining at 0.5 h [6],IC50 [17],IC50 [18],IC50 [2],SMILES,further results
75 nM,–,–,–,–,–,C[C@H]1C(=O)N(C2CCCCCC2)C[C@@H]1COc1ccc(C#N)cn1,–
–,–,–,–,–,–,CC1(C)C(=O)N(C2CCCN(C(N)=O)CC2)CC1COc1ccc(C#N)cn1 (centres undefined),Ki [1]: 250 nM; Ki [2]: 190 nM
2 nM,10000 nM,97%,–,–,–,CC1(C)C(=O)N([C@H]2C3CC4CC2C[C@](C(N)=O)(C4)C3)CC1COc1ccc(C#N)cn1 (some centres undefined),inhibition [3]: 99%; clearance [5]: 33.3 mL/min/kg; Activity (Mus musculus [7]): 33.3 mg/dL; Activity (Mus musculus [8]): 1.31 ng/mL; inhibition [9]: 94%; inhibition [10]: 46%; inhibition [11]: 71%; Activity (Mus musculus [12]): 164.7 mg/dL; Activity (Mus musculus [13]): 40.7 g; inhibition [14]: 67%; bioavailability [15]: 76.6%; half-life [16]: 1.3 h
3 nM,> 50000 nM,–,15000 nM,39 nM,7 nM,CC1(C)C(=O)N([C@H]2C3CCCC2C[C@@H](C(N)=O)C3)CC1COc1ccc(C#N)cn1 (stereo in doubt; 31) [listing 1 of 2 here],"clearance [5]: 23.3 mL/min/kg; Stability ([6]; microsomes, 0.5 h): 88%; bioavailability [15]: 63.9%; half-life [16]: 1.3 h"
14 nM,60000 nM,67%,–,–,–,CC1(C)C(=O)N([C@H]2C3CC4CC2C[C@](C(=N)NO)(C4)C3)CC1COc1ccc(C(F)(F)F)cn1 (some centres undefined),–
430 nM,1600 nM,–,630 nM,230 nM,310 nM,CC1(C)C(=O)N([C@H]2C3CC4CC2C[C@](c2nnn[nH]2)(C4)C3)CC1COc1ccc(C(F)(F)F)cn1 (some centres undefined),–
–,–,–,> 10000 nM,–,64 nM,O=C1C(Cc2ccccc2)CCN1C1C2CC3CC(C2)CC1C3 (centres undefined),–
9 nM,100000 nM,92%,22000 nM,46 nM,5 nM,CC1(C)C(=O)N([C@H]2C3CCCC2C[C@@H](C(N)=O)C3)CC1COc1ccc(C#N)cn1 (stereo in doubt; 32),–
–,–,–,–,–,–,CC1(C)C(=O)N([C@H]2C3CCCC2C[C@@H](C(N)=O)C3)CC1COc1ccc(C#N)cn1 (stereo in doubt; 31) [listing 2 of 2 here],inhibition [3]: 73%; inhibition [19]: 68%; inhibition [9]: 33%; inhibition [10]: 17%; inhibition [11]: 30%; inhibition [14]: 14%
–,> 100000 nM,–,> 30000 nM,518 nM,–,CCOC(=O)[C@H]1[C@@H]2CCC(N3CC(COc4ccc(C#N)cn4)C(C)(C)C3=O)CC[C@@H]21 (some centres undefined),Ki [1]: 260 nM; Ki [2]: 50 nM
10 nM,100000 nM,91%,–,–,–,CC1(C)C(=O)N(C23CCC(C(N)=O)(CC2)CC3)CC1COc1ccc(C#N)cn1 (centres undefined),–
–,–,–,> 30000 nM,–,35 nM,NC(=O)[C@]12CC3CC(C1)[C@@H](N1CCC(Cc4ccccc4)C1=O)C(C3)C2 (some centres undefined),–
–,–,–,> 10000 nM,–,832 nM,O=C1C(Cc2ccccc2)CCN1[C@H]1C2CC3CC1C[C@](O)(C3)C2 (some centres undefined),–
10000 nM,–,–,–,–,–,N#Cc1ccc(OCC2CC(=O)N(C3CCCCCC3)C2)nc1 (centres undefined),–
–,–,–,> 10000 nM,–,107 nM,O=C1C(Cc2ccccc2)CCN1C1CCCCC1 (centres undefined),–
–,> 100000 nM,12%,> 100000 nM,510 nM,–,CC1(C)C(=O)N([C@H]2C3CCCC2C[C@H](C(N)=O)C3)CC1COc1ccc(C#N)cn1 (some centres undefined),Ki [1]: 17 nM; Ki [2]: 29 nM
41 nM,14000 nM,28%,1800 nM,28 nM,76 nM,CC1(C)C(=O)N([C@H]2C3CC4CC2C[C@](C(N)=O)(C4)C3)CC1COc1ccc(-n2ccnc2)cc1 (some centres undefined),–
–,–,–,–,–,–,CC#C[C@]1(O)CC[C@H]2[C@@H]3CCC4=CC(=O)CCC4=C3[C@@H](c3ccc(N(C)C)cc3)C[C@@]21C [MIFEPRISTONE],Activity (Mus musculus [7]): 43.2 mg/dL; Activity (Mus musculus [8]): 1.5 ng/mL; Activity (Mus musculus [12]): 147.5 mg/dL; Activity (Mus musculus [13]): 39.5 g
–,–,–,–,–,–,CN(CCOc1ccc(CC2SC(=O)NC2=O)cc1)c1ccccn1 (centres undefined) [ROSIGLITAZONE],Activity (Mus musculus [20]): 41.6 g; Activity (Mus musculus [21]): 143.4 mg/dL; Activity (Mus musculus [22]): 0.97 ng/mL; Activity (Mus musculus [23]): 50.8 mg/dL
62 nM,100000 nM,–,–,–,–,CC1(C)C(=O)N(C2CCCCCC2)CC1COc1ccc(C#N)cn1 (centres undefined),–
110 nM,> 100000 nM,100%,–,–,–,CC1(C)C(=O)N([C@H]2C3CC4CC2C[C@](C(=N)N)(C4)C3)CC1COc1ccc(C(F)(F)F)cn1 (some centres undefined),–

SMILES,IC50 [1],IC50 [4],remaining at 0.5 h [6],IC50 [17],IC50 [18],IC50 [2],further results
CC1(C)C(=O)N([C@H]2C3CC4CC2C[C@](C(N)=O)(C4)C3)CC1COc1ccc(-n2cncn2)cc1 (some centres undefined),32 nM,8000 nM,–,1600 nM,43 nM,41 nM,–
